An excerpt weighted towards active compounds, which were near 1.5% of everything screened.
Runt-CBFb FRET: inhibitors of RUNX1 Runt–CBFb binding, primary screen, biochemical, FRET, Cerulean-Runt, Venus-CBFb, uHTS | Cerulean-Runt/Venus-CBFb FRET ratio 530/480, 1 h | inhibition, % at 20 µM | 220,000 tested, 0.46% active | AID 1496, 2009;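 active means inhibition over about 50% at 20 µM in the single-dose screen, limit read from the data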;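 further: 0% = DMSO wells and 100% = excess unlabeled CBFb competitor control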
Target sequence (Q01196 whole entry, looked up): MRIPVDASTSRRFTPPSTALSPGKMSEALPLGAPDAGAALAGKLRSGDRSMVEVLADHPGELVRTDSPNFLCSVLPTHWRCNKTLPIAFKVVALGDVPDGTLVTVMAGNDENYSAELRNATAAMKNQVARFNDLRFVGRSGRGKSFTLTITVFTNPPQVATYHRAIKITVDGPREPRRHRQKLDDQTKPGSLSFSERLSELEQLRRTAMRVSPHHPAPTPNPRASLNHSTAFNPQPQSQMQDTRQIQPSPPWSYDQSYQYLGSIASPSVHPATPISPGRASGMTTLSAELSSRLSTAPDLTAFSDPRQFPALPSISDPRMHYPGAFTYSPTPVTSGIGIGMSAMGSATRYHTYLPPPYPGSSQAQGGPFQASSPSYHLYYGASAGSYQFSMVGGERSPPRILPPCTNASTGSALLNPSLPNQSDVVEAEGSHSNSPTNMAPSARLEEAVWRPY
Target sequence (Q13951 whole entry, looked up): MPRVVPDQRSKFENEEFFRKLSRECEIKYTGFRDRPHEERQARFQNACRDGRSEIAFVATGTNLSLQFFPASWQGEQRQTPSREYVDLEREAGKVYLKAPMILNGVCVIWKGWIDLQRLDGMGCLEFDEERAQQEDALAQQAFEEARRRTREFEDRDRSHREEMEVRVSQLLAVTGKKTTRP
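Measured by: fluorescence energy transfer, 422 nm excitation, 530/480 nm emission; Assay system: Cerulean-Runt domain; Medium: Tris pH 7.5 buffer with BSA; Measure: loss of energy transfer signal; Controls: 5 µM unlabeled CBFb as full-inhibition high control; Incubation: protein complex preformed 1 h, compound exposure 1 h, room temperature, dark.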
RanGTP-Impb inh: inhibitors of RanGTP-importin-beta interaction, primary screen, biochemical, FRET, CFP-Ran, YFP-importin-beta, homogeneous | Ran GTPase (GTP-bound) - importin-beta complex | cell-free CFP-Ran/YFP-importin-beta FRET ratio | inhibition, % (concentration not given with the values) | 300,000 tested, 1.1% active | AID 2216, 2009;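 active means more than half of the replicate wells show a fall in the fluorescence ratio signal beyond about 16%, limit read from the data, passing the limit was not always enough; inconclusive means exactly half of the replicate wells pass the set limit; inactive means fewer than half of replicates pass the limit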;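 further: 0% = DMSO wells and 100% = Ran loaded with GDP instead of GTP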
Hck-Nef inh: inhibitors of Nef-activated human Hck kinase, primary screen, biochemical, Z-Lyte FRET, 384-well, Hck-YEEI | Tyrosine-protein kinase HCK (Homo sapiens), P08631 | Recombinant Hck-YEEI plus Nef, Z-Lyte FRET kinase assay | inhibition, % at 20 µM | 220,000 tested, 0.68% active | AID 463187, 2010;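 active means Hck-Nef kinase inhibition above about 50%, limit read from the data; inactive means inhibition below that limit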;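 further: 0% = DMSO with Hck plus Nef and 100% = Hck alone without Nef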
CaV13 FRET inh: Primary screen for inhibitors of IQ motif and Ca2+-dependent inactivation inhibitor domain binding in CACNA1D, Förster resonance energy transfer in living cells, …. 340,000 tested, 0.098% active. inhibition, % at 12.3 µM. HEK cells, CFP/YFP FRET ICDI-IQ, plate reader, 10 min; percent FRET-ratio fall versus neutral wells;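 active means mean replicate inhibition of at least 30% and at least 1% of replicates passing that level; inconclusive means only one of the two criteria is met; inactive means neither criterion is met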;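 further: 0% = median of the neutral control wells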
Runt-SMMHC FRET: inhibitors of RUNX1 Runt–CBFb-SMMHC binding, primary screen, biochemical, FRET, Cerulean-Runt, Venus-CBFb-SMMHC, uHTS | Runt-related transcription factor 1 (Homo sapiens) + Core-binding factor subunit beta … | inhibition, % at 20 µM | 220,000 tested, 0.74% active | Cerulean-Runt/Venus-CBFb-SMMHC FRET ratio 530/480, 1 h;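 active means mean inhibition across duplicate retests at 20 µM reaching about 50%, limit read from the data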;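 further: 0% = DMSO wells and 100% = wells with excess untagged CBFb-SMMHC; inhibitors lower the FRET ratio by blocking Runt binding to CBFb-SMMHC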
* = called active by the depositor; ? = inconclusive; / = no result shown; + = active, no number.

SMILES	Runt-CBFb FRET	RanGTP-Impb inh	Hck-Nef inh	CaV13 FRET inh	Runt-SMMHC FRET
Cc1cccn2c(=O)c3cc(C(=O)NC4CCCCCC4)sc3nc12	/	19*	/	-7	/
S=C(Nc1ccccc1)Nc1ccccn1	/	/	/	-5	/
CCn1c(=O)cc(OCC(=O)O)c2ccccc21	-2	4	-3	-5	1
COc1cccc(-c2cc(-c3cccnc3)nc(N)c2C#N)c1	0	6	12	-5	9
Cc1oc(/N=C/c2ccc(O)cc2O)c(C#N)c1C	78*	82*	20	+	90*
O=C1C=C(OCc2ccccc2)CN1	-2	-1	2	-5	3
CNc1sc(C(=O)c2cccs2)c(N)c1-c1nc2ccccc2s1	8	-1	-1	-6	76*
COc1ccc(CNC(=O)CSc2nc3ccc(C)cc3[nH]2)cc1OC	/	-3	/	-5	/
COCCNc1c2c(c(C#N)c3nc4ccccc4n13)CCCC2	36	21*	25	-3	75*
CN(CCC#N)c1ccc(/C=C(\C#N)c2ccccn2)cc1	4	-27	47	-3	79*
O=C(O)c1cccc(NC(=O)c2cn(-c3ccccc3)nc2-c2cccc(Br)c2)c1	/	-4	/	69*	/
COc1cc2c(cc1OC)C1(Nc3c-2c(Cc2ccccc2)nn3-c2ccccc2)C(=O)Nc2ccccc21 (stereo unspecified)	2	24*	4	-6	-3
C/C(=N\Nc1nc2ccccc2s1)c1cccs1	-3	22*	4	-4	2
C=CCOc1ccc(C2C(C#N)=C(N)N(Nc3ccccc3)C3=C2C(=O)CCC3)cc1OC (stereo unspecified)	89*	7	15	/	104*
COc1ccc(NC(=O)CN2C(=O)NC3(CCCCC3C)C2=O)cc1S(=O)(=O)N1CCOCC1 (stereo unspecified)	/	/	/	-9	/
Cc1c(C(=O)O)cccc1-n1c(C)cc(C=O)c1C	14	7	7	-5	92*
C=CCn1c(NC(=O)c2ccccc2Cl)c(C#N)c2nc3ccccc3nc21	26	124*	6	9	86*
COCCNC(=O)CN1C(=O)COc2ccc(S(=O)(=O)N3CC(C)CC(C)C3)cc21 (stereo unspecified)	/	4	/	-4	/
Brc1ccc(-c2ccc(CNCc3ccccn3)o2)cc1	/	-2	/	-3	/
COCCCn1c(=N)c(C(=O)NC2CCCCC2)cc2c(=O)n3ccccc3nc21	5	192*	+	43*	83*
Cc1cccc(Nc2ncnc3c2cnn3Cc2ccccc2)c1	-2	4	18	-5	-3
COc1ccc(-c2oc3cccnc3c2C#CC2(O)CCCCC2)cc1	/	23*	/	-8	/
CN(C)c1ccc2c(c1)OC(N)=C(C#N)C2c1cccc(F)c1 (stereo unspecified)	-51	-124	-19	/	-47
c1cncc(CNC2CCCc3ccccc32)c1 (stereo unspecified)	-2	-3	3	-3	-2
CCOc1cc(NS(=O)(=O)c2ccc(NC(C)=O)cc2)c(OCC)cc1NC(=O)C(C)C	3	18*	2	-4	8
SMILES	Runt-CBFb FRET	RanGTP-Impb inh	Hck-Nef inh	CaV13 FRET inh	Runt-SMMHC FRET
COc1ccc(-c2cc(C(=O)NC3CC3)c3ccccc3n2)cc1	/	-3	/	-5	/
CCc1ccc(-c2cc(C(F)(F)F)n3nc(C(=O)Nc4c(C)nn(Cc5ccccc5C)c4C)cc3n2)s1	7	35*	6	/	12
COc1cc(/C=C2\SC(=O)N(Cc3ccc(F)cc3)C2=O)cc([N+](=O)[O-])c1O	0	-5	26	-6	-13
CCN(CC)c1ccc(-c2c(C#N)c(N)nc(OC)c2C#N)cc1	33	8	11	-8	99*
O=C(N[C@H](C(=O)N1CCC[C@H]1C(=O)NCc1ccccc1)c1ccccc1)c1ccccc1	/	/	/	-3	/
S=C1NC2(CCCCCC2)N=C1c1ccccc1	0	4	0	-3	3
O=C(O)C(=O)/C(=C\c1ccc(Cl)cc1)c1ccc2ccccc2n1	39	-5	15	-5	96*
CCOC(=O)c1sc(NC(=O)Cc2ccc(F)cc2)nc1C	-2	0	26	-7	2
COc1cc2c(ccc3cc(OC)c(OC)c(O)c32)cc1O	9	?	67*	/	10
O=C(CCC1CCCCC1)NCCN1C2=NC[C@H](Cc3ccc(O)cc3)N2C[C@H]1Cc1ccc(O)cc1	0	16*	0	-6	-6
Cc1c(C)c2c(C)nn(-c3ccccc3)c2[nH]c1=O	-5	-3	1	-9	-2
CC1(C(=O)OCC(=O)Nc2ccc(Cl)cn2)CC1(Cl)Cl (stereo unspecified)	/	/	/	-5	/
CN(Cc1ccccc1)C(=O)c1ccc(NC(=O)Cc2ccc(NC(=O)C3CCCN(C(=O)C4CCC4)C3)cc2)cc1 (stereo unspecified)	/	/	/	-4	/
Cc1cccc(CCNC(=O)C2CCC(=O)N2Cc2ccc(F)cc2)c1 (stereo unspecified)	2	5	3	-8	2
Cc1cc(=O)oc2cc3c(cc12)OCCO3	-2	?	-2	-3	-5
CCc1cc2c(CN3CCN(C)CC3)cc(=O)oc2cc1O	18	114*	29	-2	57*
C/C(=N\NC(=O)c1ccccc1)c1ccc(NC(=O)c2cccs2)cc1	0	7	0	-5	2
O=C(Nc1nc2ccccc2s1)c1cccc(S(=O)(=O)N2CCc3ccccc32)c1	2	-3	0	-3	3
CC(=O)c1cccc(NC(=O)CSc2n[nH]c(-c3ccncc3)n2)c1	/	/	/	-2	/
COc1cc(/C=C(\C#N)C(=O)NC(C)C)cc(Cl)c1O	33	-3	17	48*	63*
COC(=O)c1cc2c(=O)n3cccc(C)c3nc2n(Cc2cccnc2)c1=N	56*	/	/	/	57*
Cc1ccc2[nH]c3c(c2c1)SC(C)(C)CC3=O	18	21*	20	3	29
O=C1C=CC(=O)N1c1ccccc1N1C(=O)C=CC1=O	/	/	/	-5	/
COc1ccc(C2NC(c3ccc(OC)cc3OC)C(C)C(=O)C2C)c(OC)c1 (stereo unspecified)	-2	116*	-4	3	0

Source: PubChem BioAssay
